Data reported in paper PMC10868414 (Pharmaceutical Biology, 2024).

Key:
[1] = SDS at 1.0% w/w mixed in diet; ref Elder [1983]; cited from earlier work
[2] = Elimination of andrographolide in urine and feces; type: in vivo, beagle dogs
Procedure, shortened: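 Male beagles (2.0–2.5 y, 10–15 kg; n = 4/group), fasted 10 h with water, caged singly; oral capsules equivalent to 3 mg/kg andrographolide, single dose and daily for 7 days. Urine centrifuged; feces mixed 50:50 w/v with methanol. Samples hydrolysed with β-glucuronidase solution (1,000 U/mL, pH 6.8, 37 °C, 30 min), methanol-precipitated with digoxin internal standard, LC-MS/MS (triple quadrupole); mean ± SD.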

[3] = poor water solubility and high permeability; ref Lee et al. [2019]; cited from earlier work
[4] = Lipinski's Rule of Five criterion; ref Lipinski et al. [2001]; cited from earlier work

| Compound | Abnormalities in long-term study [1] | dose excreted ([2]; beagle, dog, urine, po, 3 mg/kg) | Feces excretion of andrographolide ([2]; of the administered dose, after oral administration of A. paniculata formulations) | Biopharmaceutics Classification System (BCS) category [3] | logP value [4] |
| --- | --- | --- | --- | --- | --- |
| CCCCCCCCCCCCOS(=O)(=O)[O-].[Na+] [SDS, Sodium dodecyl sulfate] | did not result in any abnormalities | – | – | – | – |
| C=C1CC[C@@H]2[C@](C)(CO)[C@H](O)CC[C@@]2(C)[C@@H]1C/C=C1/C(=O)OC[C@H]1O [andrographolide, Andrographolide] | – | 0.1 to 1% | less than 0.4% | BCS class II | lower than 5 |
